{"data": "Published values collected from several papers", "cell line": "DU-145", "effect on": "cell growth or viability", "note": "Compare with care: the assays were run in different laboratories."}
{"Compound": "S=C([S][Au-][P+](CCCCCC[P+]([Au-][S]C(=S)n1cccn1)(c1ccccc1)c1ccccc1)(c1ccccc1)c1ccccc1)n1cccn1", "GI50": "1.31 µM"}
{"Compound": "COc1ccc(C(=O)/C=C/c2cccc(Cl)c2)cc1S(N)(=O)=O", "assay": "SRB", "conditions": "48 h", "GI50": "3.6 µM"}
{"Compound": "CCOc1c(OC)cc(CN2CCc3cc(OS(N)(=O)=O)c(OC)cc3C2)cc1OC", "assay": "WST-1", "conditions": "96 h", "GI50": "0.1 µM"}
{"Compound": "COc1cc(-c2ccc(-c3ccc(C(=N)N)nc3)s2)cc(OC)c1OC", "GI50": "3.45 µM"}
{"Compound": "COc1ccc(C(=O)/C=C/c2cccc(Br)c2)cc1S(N)(=O)=O", "assay": "SRB", "conditions": "48 h", "GI50": "3.6 µM"}
{"Compound": "COc1cc2c(cc1O)CCN(Cc1cccc(NS(C)(=O)=O)c1)C2", "assay": "WST-1", "conditions": "96 h", "GI50": "> 100 µM"}
{"Compound": "COc1ccc(C(=O)/C=C/c2c(F)cccc2Cl)cc1S(N)(=O)=O", "assay": "SRB", "conditions": "48 h", "GI50": "3.3 µM"}
{"Compound": "COc1cccc(C(=O)N2CCc3cc(O)c(OC)cc3C2)c1", "assay": "WST-1", "conditions": "96 h", "GI50": "31.3 µM"}
{"Compound": "CCOc1cc(CN2CCc3cc(O)c(OC)cc3C2)cc(OCC)c1OCC", "assay": "WST-1", "conditions": "96 h", "GI50": "> 100 µM"}
{"Compound": "COc1cc2c(cc1O)CCN(S(=O)(=O)c1ccccc1OC)C2", "assay": "WST-1", "conditions": "96 h", "GI50": "> 100 µM"}
{"Compound": "CCc1cc(CN2CCc3cc(O)c(OC)cc3C2)cc(CC)c1CC", "assay": "WST-1", "conditions": "96 h", "GI50": "63 µM"}
{"Compound": "COc1ccc(C(=O)/C=C/c2ccccc2Br)cc1S(N)(=O)=O", "assay": "SRB", "conditions": "48 h", "GI50": "3.3 µM"}
{"Compound": "CCOc1cc(CN2CCc3cc(OS(N)(=O)=O)c(OC)cc3C2)cc(OCC)c1OCC", "assay": "WST-1", "conditions": "96 h", "GI50": "8.5 µM"}
{"Compound": "COc1cc2c(cc1OS(N)(=O)=O)CCN(Cc1cccc(C(C)=O)c1)C2", "assay": "WST-1", "conditions": "96 h", "GI50": "1.85 µM"}
{"Compound": "COc1ccc(C(=O)/C=C/c2ccc(Cl)c(Cl)c2)cc1S(N)(=O)=O", "assay": "SRB", "conditions": "48 h", "GI50": "3.5 µM"}
{"Compound": "COc1cc2c(cc1O)CCN(Cc1cccc(OC)c1OC)C2", "assay": "WST-1", "conditions": "96 h", "GI50": "> 100 µM"}
{"Compound": "COc1ccc(-c2ccc(-c3ccc(C(=N)N)nc3)s2)cc1Cl", "GI50": "1.77 µM"}
{"Compound": "COc1cc2c(cc1OS(N)(=O)=O)CCN(Cc1cc(Cl)c(OC)c(OC)c1)C2", "assay": "WST-1", "conditions": "96 h", "GI50": "0.04 µM"}
{"Compound": "COc1cc2c(cc1O)CCN(C(=O)c1cc(OC)c(OC)c(OC)c1)C2", "assay": "WST-1", "conditions": "96 h", "GI50": "0.921 µM"}
